The values that follow come from PMC10598825 (JACS Au, 2023).

Test [1] addresses BcTSPO S22C-PEG. Put plainly: Tryptophan fluorescence quenching binding assay. The arrangement: species or system Bacillus cereus. Conditions: DDM-solubilized TSPO S22C conjugated with 5 kDa PEG; higher than WT.
The target in test [2] is T1, BcTSPO 34/102 double-cysteine variant (Bacillus cereus, UniProt Q81BL7, A34C/C107S/L102C).
T1 sequence (Q81BL7 1-153 A34C/L102C/C107S): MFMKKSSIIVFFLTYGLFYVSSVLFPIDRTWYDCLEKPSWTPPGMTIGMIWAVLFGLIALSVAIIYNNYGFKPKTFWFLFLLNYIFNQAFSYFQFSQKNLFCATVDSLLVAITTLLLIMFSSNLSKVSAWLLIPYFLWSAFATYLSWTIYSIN
Put plainly: PpIX degradation activity assay. The test is classed as biochemical. The settings on record: TSPO 34/102 in nanodiscs, PpIX:TSPO 1:1. The method, boiled down: (§1)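 His10-tagged Bacillus cereus TSPO (C107S cysteine-free background) was expressed in E. coli BL21(DE3) pLysS, Ni-purified in β-DDM, then reconstituted into MSP1D1 nanodiscs with POPC:POPE 60:40 (TSPO/MSP/lipid/cholate 1/4/270/540). PpIX and loaded nanodiscs were mixed 1:1 molar in a 1 mm quartz cuvette. Emission at 633 nm was recorded in pulses of 60 s continuous illumination. V0 was taken as the absolute slope of a linear fit to the first three points (~120 s). Triplicate, mean ± SE.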

Test [3] addresses T2, BcTSPO 34/151-W138F (Bacillus cereus, UniProt Q81BL7, A34C/C107S/S151C/W138F).
T2 sequence (Q81BL7 1-153 A34C/C107S/W138F/S151C): T1 sequence (Q81BL7 1-153 A34C/L102C/C107S) with C102L, W138F, S151C
The experiment in a line: Tryptophan fluorescence quenching binding assay. The settings on record: detergent-solubilized TSPO 34/151-W138F; in words.

For test [4], the target named is T3, BcTSPO 34/151 double-cysteine variant (Bacillus cereus, UniProt Q81BL7, A34C/C107S/S151C).
T3 sequence (Q81BL7 1-153 A34C/C107S/S151C): T1 sequence (Q81BL7 1-153 A34C/L102C/C107S) with C102L, S151C
Put plainly: PpIX degradation activity assay. The settings on record: TSPO 34/151 in nanodiscs, PpIX:TSPO 1:1. The test is classed as biochemical. The method, boiled down:
as §1

Test [5] has as its target T4, BcTSPO W138F (Bacillus cereus, UniProt Q81BL7, C107S/W138F).
T4 sequence (Q81BL7 1-153 C107S/W138F): T1 sequence (Q81BL7 1-153 A34C/L102C/C107S) with C34A, C102L, W138F
The experiment in a line: PpIX degradation activity assay. The test is classed as biochemical. Conditions: TSPO W138F in nanodiscs, PpIX:TSPO 1:1. The method in brief: as §1

The target of test [6] is T5, BcTSPO 34/102-D33P (Bacillus cereus, UniProt Q81BL7, A34C/C107S/D33P/L102C).
T5 sequence (Q81BL7 1-153 D33P/A34C/L102C/C107S): T1 sequence (Q81BL7 1-153 A34C/L102C/C107S) with D33P
Put plainly: PpIX degradation activity assay. The test is classed as biochemical. Conditions: TSPO 34/102-D33P in nanodiscs, PpIX:TSPO 1:1. The method, boiled down: as §1

The target in test [7] is T6, WT BcTSPO (Bacillus cereus, UniProt Q81BL7).
T6 sequence (Q81BL7 1-153): T1 sequence (Q81BL7 1-153 A34C/L102C/C107S) with C34A, C102L, S107C
The experiment in a line: PpIX degradation activity assay. Type of test: biochemical. Conditions: WT TSPO in nanodiscs, PpIX:TSPO 1:1, light exposure. The method in brief:
as §1

Test [8] concerns the target T7, BcTSPO 23/151 double-cysteine variant (Bacillus cereus, UniProt Q81BL7, C107S/S151C/V23C).
T7 sequence (Q81BL7 1-153 V23C/C107S/S151C): T1 sequence (Q81BL7 1-153 A34C/L102C/C107S) with V23C, C34A, C102L, S151C
The experiment in a line: PpIX degradation activity assay. The settings on record: TSPO 23/151 in nanodiscs, PpIX:TSPO 1:1. The test is classed as biochemical. The method, boiled down:
as §1

Test [9] addresses T2, BcTSPO 34/151-W138F. The experiment in a line: PpIX degradation activity assay. The test is classed as biochemical. Conditions: TSPO 34/151-W138F in nanodiscs, PpIX:TSPO 1:1. The method in brief:
as §1

In test [10] the target is T8, BcTSPO 34/102-K98E (Bacillus cereus, UniProt Q81BL7, A34C/C107S/K98E/L102C).
T8 sequence (Q81BL7 1-153 A34C/K98E/L102C/C107S): T1 sequence (Q81BL7 1-153 A34C/L102C/C107S) with K98E
The experiment in a line: PpIX degradation activity assay. The test is classed as biochemical. The settings on record: TSPO 34/102-K98E in nanodiscs, PpIX:TSPO 1:1. The method in brief: as §1

Test [11] has as its target T9, BcTSPO W51F (Bacillus cereus, UniProt Q81BL7, C107S/W51F).
T9 sequence (Q81BL7 1-153 W51F/C107S): T1 sequence (Q81BL7 1-153 A34C/L102C/C107S) with C34A, W51F, C102L
The experiment in a line: PpIX degradation activity assay. Conditions: TSPO W51F in nanodiscs, PpIX:TSPO 1:1. The test is classed as biochemical. The method in brief: as §1

Test [12] has as its target T10, BcTSPO 34/151-D33P (Bacillus cereus, UniProt Q81BL7, A34C/C107S/D33P/S151C).
T10 sequence (Q81BL7 1-153 D33P/A34C/C107S/S151C): T1 sequence (Q81BL7 1-153 A34C/L102C/C107S) with D33P, C102L, S151C
Put plainly: PpIX degradation activity assay. The test is classed as biochemical. The settings on record: TSPO 34/151-D33P in nanodiscs, PpIX:TSPO 1:1. The method in brief:
as §1

Test [13] addresses T8, BcTSPO 34/102-K98E. Put plainly: Tryptophan fluorescence quenching binding assay. Conditions: detergent-solubilized TSPO 34/102-K98E; in words.
Test [14] concerns the target T11, BcTSPO 23/35 double-cysteine variant (Bacillus cereus, UniProt Q81BL7, C107S/L35C/V23C).
T11 sequence (Q81BL7 1-153 V23C/L35C/C107S): T1 sequence (Q81BL7 1-153 A34C/L102C/C107S) with V23C, C34A, L35C, C102L
The experiment in a line: Tryptophan fluorescence quenching binding assay. Conditions: detergent-solubilized TSPO 23/35; in words.

Test [15] deals with T5, BcTSPO 34/102-D33P. The experiment in a line: Tryptophan fluorescence quenching binding assay. Conditions: detergent-solubilized TSPO 34/102-D33P; in words.
For test [16], the target named is T12, BcTSPO 34/151-K98E (Bacillus cereus, UniProt Q81BL7, A34C/C107S/K98E/S151C).
T12 sequence (Q81BL7 1-153 A34C/K98E/C107S/S151C): T1 sequence (Q81BL7 1-153 A34C/L102C/C107S) with K98E, C102L, S151C
Put plainly: Tryptophan fluorescence quenching binding assay. The settings on record: detergent-solubilized TSPO 34/151-K98E; in words.

Test [17] deals with T10, BcTSPO 34/151-D33P. The experiment in a line: Tryptophan fluorescence quenching binding assay. Conditions: detergent-solubilized TSPO 34/151-D33P; in words.
For test [18], the target named is T11, BcTSPO 23/35 double-cysteine variant. The experiment in a line: PpIX degradation activity assay. The test is classed as biochemical. Conditions: TSPO 23/35 in nanodiscs, PpIX:TSPO 1:1. The method in brief:
as §1

Test [19] has as its target T4, BcTSPO W138F. The experiment in a line: Tryptophan fluorescence quenching binding assay. Conditions: detergent-solubilized TSPO W138F; in words.
Test [20] has as its target T9, BcTSPO W51F. The experiment in a line: Tryptophan fluorescence quenching binding assay. The settings on record: detergent-solubilized TSPO W51F; in words.
In test [21] the target is T12, BcTSPO 34/151-K98E. The experiment in a line: PpIX degradation activity assay. Type of test: biochemical. Conditions: TSPO 34/151-K98E in nanodiscs, PpIX:TSPO 1:1. The method, boiled down:
as §1

Changes are numbered by the printed parent chain.

With `C=CC1=C(C)c2cc3[nH]c(cc4nc(cc5[nH]c(cc1n2)c(C)c5CCC(=O)O)C(CCC(=O)O)=C4C)c(C)c3C=C` [PpIX, protoporphyrin IX], in test [1], the “Kd value of S22C-PEG relative to that of WT” value was “approximately 10 fold”. The “reaction velocity V0 of PpIX degradation” value in test [2] is on record as “approximately 17 nM/s”; in [4], “approximately 17 nM/s”; in test [5], “below 2 nM/s”; in test [6], “approximately 5 nM/s”; in test [7] it was “approximately 17 nM/s”; in test [8] it was “approximately 17 nM/s”. The “reaction velocity V0 of PpIX degradation” value in test [9] is “below 2 nM/s”; in test [10], “approximately 5 nM/s”; in test [11] it was “approximately 5 nM/s”; in [12], “approximately 5 nM/s”; in [18], “approximately 5 nM/s”; in test [21] it was “approximately 5 nM/s”. The “binding of PpIX compared with WT” value in test [3] and in test [19] was “as strongly as WT” in each case. Further, the “dissociation constant Kd of PpIX compared with WT” value in [13], in test [14], in test [15], in [16], in test [17] and in test [20] was “much higher” throughout.
